# Screening data deposited in PubChem by Broad Institute.
# In the library only some 4.4% were active in any assay of this set; here they are far more common.
# Calb FLC – C. albicans growth inhibition with fluconazole, primary screen, CaCi-2 strain, Alamar Blue fluorescence. AID 1979, 2009. C. albicans CaCi-2 (fluconazole-resistant clinical isolate) + fluconazole, 48 h. hit rate 0.57% among 300,000. growth inhibition, % (test concentration not listed);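 active = growth inhibition above about 58% in most replicates, limit read from the data, passing the limit was not always enough; inconclusive = exactly half the replicates above a set limit; inactive = most replicates below a set limit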;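 note: all wells also contain fluconazole at 8 µg/ml as a sub-toxic cotreatment; 0% = median of DMSO wells and 100% = median of geldanamycin control wells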
# HSF1 inh – HSF1 inhibitors in luciferase reporter cells, primary screen, cell-based, NIH3T3, luminescence. NIH3T3-HGL HSE-luciferase, MG132-induced, luminescence 8 h; active compounds read low. activity change, negative = inhibition, % at 7.5 µM (by protocol). hit rate 0.77% among 300,000;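 active = more than half of replicate wells show activity change below -50%, luminescence cut by over half; inconclusive = some wells, but at most half, below -50%; inactive = no replicate well below -50%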;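 note: luciferase reports HSF-1 transcriptional activity via heat shock element; 0% = median of DMSO wells and -100% = zero luminescence signal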
# T cruzi repl – inhibitors of intracellular T. cruzi growth, primary screen, luminescence, NIH3T3 host cells. hit rate 1.4% among 300,000. AID 1885, 2009. inhibition, % (concentration not given with the values). T. cruzi beta-gal in NIH3T3, 90 h;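 active = mean inhibition across valid replicates above about 55%, limit read from the data; inconclusive = mean below that limit but half or more replicates reach it; inactive = mean below it, under half of replicates reach it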;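 note: signal also drops with host cell toxicity which is not excluded here; 0% = plate median of DMSO wells and 100% = zero luminescence signal; higher percent means less beta-gal luminescence so fewer parasites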
#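 Incubation – ≥90 h infection period, 3 h prior cell attachment · System – NIH/3T3 fibroblasts plus reporter T. cruzi · Doses – compound pinned at 50 nL/well, DMSO · Read-out basis – percent inhibition of parasite-derived β-gal signal · Signal – luminescent β-galactosidase signal after 60 min lysis · Also added – 5000 T. cruzi trypomastigotes/well · Medium – Low-serum DMEM with 2% FBS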
# HSF1 activator – HSF-1 activators, primary screen, NIH3T3-HGL cells, MG132 stress, luminescence, single point | NIH3T3-HGL HSF-1 luciferase reporter, 8 h; 100% = twice DMSO control signal | activation, % at 9 µM | hit rate 1.7% among 300,000 | AID 504408, 2011;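 active = mean replicate activation of at least 50% with a set share of replicates each reaching 50%; inconclusive = only one of those two conditions met; inactive = mean below 50% and too few replicates reaching it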;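 note: 0% = median of the neutral control wells and 100% = twice that signal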
# HIF act – HIF pathway transcriptional activators, primary screen, cell-based, U2OS HRE-luciferase, luminescence. U2OS HRE-luciferase reporter; normalized: DMSO 0%, desferrioxamine 100%. AID 1910, 2009. activation, % at 7.5 µM (by protocol). hit rate 0.32% among 300,000;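 active = mean activation of at least 10% of the iron chelator positive control signal, with at least half of replicates also reaching 10%; inconclusive = mean and replicate majority disagree about reaching 10%; inactive = mean and most replicates under 10%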
# Numbers without * were called inactive; ? = inconclusive; nt = not tested or not shown.
SMILES,Calb FLC,HSF1 inh,T cruzi repl,HSF1 activator,HIF act
Cc1ccccc1Cn1c(O)c(N=NC(=S)Nc2ccccc2F)c2ccccc21,-12,-14,36,-6,0
CCOc1ccc(S(=O)(=O)N2CCOCC2)cc1NC(=O)CSCc1c(C)noc1C,11,10,3,18,0
O=C(Nc1ccc(N2CCCC2)c(Cl)c1)c1ccc2c(c1)OCCO2,-8,12,59*,36,2
Cc1nn2c(N3CCN(C)CC3)cc(C(C)(C)C)nc2c1-c1ccccc1,36,1,67*,8,-1
O=C(N/N=C\c1cc(Cl)ccc1O)c1ccc(S(=O)(=O)N2CCCCC2)cc1,92*,1,51,7,45*
COCCNC(=O)CSc1nc2scc(-c3ccccc3)c2c(=O)[nH]1,?,-7,-30,19,0
COc1cc(/C=C/C(=O)N2C(=O)c3cccc(N)c3C2=O)cc(OC)c1OC,-16,96,-6,130*,0
O=C(CCc1nnc(Cc2ccc(-c3ccccc3)cc2)o1)N1CCCC1,-6,40,6,70*,0
O=C(CSc1nc2ccccc2n1S(=O)(=O)c1ccccc1)N1CCCCC1,37,-56*,-3,-58,2
Oc1ccc(-c2cn3ccccc3n2)cc1,8,5,-7,30,2
COc1ccccc1OCCNC(=O)C1CC(=O)N(Cc2ccc(C)cc2)C1 (stereo not drawn),-1,5,0,9,-1
Cc1cc(Cl)ccc1NC(=O)c1ccc2c(c1)CCN2S(C)(=O)=O,1,0,-18,-11,2
Cc1ccc(C(=O)N/N=c2\sc3ccccc3n2C)cc1,5,23,7,?,3
Cc1ccc(C(=O)NC(c2ccccc2)C(Cl)Cl)cc1 (stereo not drawn),-4,5,-11,12,1
CCCCN(C(=O)/C=C/c1ccco1)c1c(N)n(CCC)c(=O)[nH]c1=O,4,30,-11,76*,0
COc1ccc2c(c1)c(CC(=O)Nc1cccc(S(N)(=O)=O)c1)c(C)n2C(=O)c1ccc(Cl)cc1,10,7,-12,-8,0
CN1CCN(CCCOc2ccc(-c3ccccc3)cc2)CC1,-3,4,56*,21,-8
COC/C=C/C1=CC2=CC(=O)C(C)(O)C(=O)C2=CO1 (stereo not drawn),-7,-10,6,6,-1
O=C(COc1ccccc1/C=C\c1[nH]c(=O)[nH]c(=O)c1[N+](=O)[O-])Nc1ccccc1,-13,7,55*,31,0
CCCn1cnc2cc(NCc3cccc(OC)c3)ccc21,31,28,-35,51*,nt
COc1ccc2c(c1)c(CC(=O)Nc1ccc(C)cc1)c(C)n2C(=O)c1ccc(Cl)cc1,10,5,56*,26,0
CCOc1ccccc1CN1CCCC(C(=O)c2ccc(OC)c(OC)c2)C1 (stereo not drawn),-8,-1,38,-5,0
N/C(=N\OC(=O)c1ccco1)c1ccccc1,-3,20,-2,55*,1
COc1cc2ccccc2cc1C(=O)Nc1cc(C)ccn1,-8,18,7,31,3
Cc1nc(C)c(Cc2ccccc2Cl)c(=O)[nH]1,-5,2,4,3,0
SMILES,Calb FLC,HSF1 inh,T cruzi repl,HSF1 activator,HIF act
CC1CCCN(S(=O)(=O)c2cccc([N+](=O)[O-])c2)C1 (stereo not drawn),-12,-10,-5,-32,0
COc1ncnc2sc(-c3ccccc3)cc12,-6,26,-14,38,2
Oc1c(N=NC(=S)Nc2ccccc2F)c2ccccc2n1Cc1ccccc1F,10,-1,88*,-9,-1
O=C(N/N=C\c1ccc(-c2ccc([N+](=O)[O-])cc2)o1)C1COc2ccccc2O1 (stereo not drawn),-14,15,59*,9,0
COc1ccc(C(=O)/C=C/c2ccc(OCc3ccccc3)cc2)cc1CSCC(=O)O,-9,16,-4,55*,1
O=C(CSc1nc2[nH]ncc2c(=O)[nH]1)NCCc1ccccc1,-18,2,-8,4,0
O=C(COC(=O)/C=C/c1ccc(C(F)(F)F)cc1)NC1CCCC1,2,-10,-6,6,0
CCOC(=O)c1c(C)n(C)c2ccc(OC)c(NC(=O)CN3CCSCC3)c12,-5,-91*,-4,-93,0
Cc1noc(C(=O)Nc2sc3c(c2C#N)CCC3)c1Cl,31,-4,-6,-2,14*
O=C(Nc1nc2cc3c(cc2s1)OCO3)C1CC1,6,6,56*,16,-4
CN(CCC#N)C(=O)COC(=O)c1ccc(Cl)cc1O,-1,3,-10,-18,0
O=C(O)c1ccccc1-c1ccccc1C(=O)Nc1cccc(-c2nc3ccccc3o2)c1,89*,14,1,22,0
Cc1ccc(/C(N)=N/OC(=O)c2ccco2)cc1,31,26,-13,55*,-3
CN(C)CCCn1c(=O)n(CCc2ccccc2)c(=O)c2c3c(sc21)CCCCC3,2,6,61*,23,0
Cc1ccc2[nH]c3c(c2c1)CCN(C)C3,16,-71*,9,-77,0
Cc1cccc2nc(-c3ccccc3)nc(N3CCC(O)(c4ccc(Cl)cc4)CC3)c12,27,2,60*,33,0
CCN1CCCc2cc(CN(CCN3CCOCC3)C(=S)Nc3ccc(OC)c(OC)c3)ccc21,-4,0,45,15,0
O=C(NCc1ccc(F)cc1)C1CCCN(S(=O)(=O)c2cccc3nsnc23)C1 (stereo not drawn),7,6,4,3,0
Oc1c(C(Nc2cccc(C(F)(F)F)c2)c2cccnc2)ccc2cccnc12 (stereo not drawn),96*,-12,?,-3,2
O=C(c1cccc(Br)c1)N1CCN(c2ccccn2)CC1,16,-1,nt,15,0
Cn1c(CCN2CCOCC2)nc2cc(NC(=O)COc3ccccc3)ccc21,7,57,-15,68*,6
O=[N+]([O-])c1c(C(Cl)Cl)nn(-c2ccccc2)c1N1CCCC1,1,-13,3,-6,-1
COc1ccc(NC(=O)CNC(=O)Cc2cccc3ccccc23)c(OC)c1,-1,2,26,3,93*
O=C(N/N=C/c1cc(Cl)cc(Cl)c1O)c1ccncc1,2,0,?,-1,29*
